Measurements taken from ChEMBL document CHEMBL1133743, “CCK peptides with combined features of hexa- and tetrapeptide CCK-A agonists” (J Med Chem, 2000).
*1 amine or outer side, *2 acyl side, *3 side chain or, on linkers, in order; H or OH if unused. Where a SMILES comes first, the peptide text is derived from it. Side-chain parts run from the residue outwards. [ ]: non-standard residue; d: D form. The star is where a group is joined. NMeF = CN[C@@H](Cc1ccccc1)C(=O)O; NMeD = CN[C@@H](CC(=O)O)C(=O)O; NH(2-Me-phenyl) = Cc1ccccc1N*; X3 = O=C(/C=C/c1ccc(O)cc1)*; Nle = CCCC[C@H](N)C(=O)O; X1 = O=C(Cc1ccc(O)cc1)*; Boc = CC(C)(C)OC(=O)*; CO = O=C([*:1])[*:2]

Tests used:
[1] = biological target: T1, Cholecystokinin receptor type A (Rattus norvegicus, UniProt P30551); assay: Inhibition of [125I]BH-CCK-8 binding to Cholecystokinin type A receptor of rat pancreatic tissue
T1 sequence (P30551 whole entry): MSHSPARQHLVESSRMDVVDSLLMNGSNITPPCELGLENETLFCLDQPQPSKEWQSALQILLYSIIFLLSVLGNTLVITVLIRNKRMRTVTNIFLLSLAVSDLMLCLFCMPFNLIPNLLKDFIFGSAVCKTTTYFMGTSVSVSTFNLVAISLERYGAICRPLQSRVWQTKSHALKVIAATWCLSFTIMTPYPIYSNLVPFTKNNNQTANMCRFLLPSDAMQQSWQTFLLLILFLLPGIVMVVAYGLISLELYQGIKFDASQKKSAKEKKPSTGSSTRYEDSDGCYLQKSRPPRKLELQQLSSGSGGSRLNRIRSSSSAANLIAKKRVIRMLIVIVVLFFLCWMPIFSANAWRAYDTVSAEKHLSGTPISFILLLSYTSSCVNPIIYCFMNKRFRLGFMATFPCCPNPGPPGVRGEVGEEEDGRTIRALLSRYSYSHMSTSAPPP
Summary of the method: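 Sprague–Dawley rat pancreas homogenized in 50 mM Tris pH 8.0 at 4 °C; washed membranes in 5 mM Tris (pH 7.4) with 5 mM MgCl2, 5 mM DTT, 2 mg/mL BSA, 0.14 mg/mL bacitracin.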

[2] = biological target: T2, Gastrin/cholecystokinin type B receptor (Rattus norvegicus, UniProt P30553); assay: Binding affinity towards Cholecystokinin type B receptor in rat cortex synaptosomes using [125I]BH-CCK-8 as radioligand; type: subcellular, Brain
T2 sequence (P30553 whole entry): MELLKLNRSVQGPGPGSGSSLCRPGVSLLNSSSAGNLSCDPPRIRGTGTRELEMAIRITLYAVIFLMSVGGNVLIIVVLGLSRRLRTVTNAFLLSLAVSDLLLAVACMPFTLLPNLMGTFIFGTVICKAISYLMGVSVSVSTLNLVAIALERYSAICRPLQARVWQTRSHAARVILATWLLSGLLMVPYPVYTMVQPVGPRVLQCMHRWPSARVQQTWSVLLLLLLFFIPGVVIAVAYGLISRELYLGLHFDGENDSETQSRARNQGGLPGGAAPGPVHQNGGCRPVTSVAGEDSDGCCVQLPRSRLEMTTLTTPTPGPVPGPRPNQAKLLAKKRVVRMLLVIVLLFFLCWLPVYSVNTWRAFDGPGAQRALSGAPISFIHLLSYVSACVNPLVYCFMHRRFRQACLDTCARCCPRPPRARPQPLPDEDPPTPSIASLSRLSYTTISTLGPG

[3] = test system: Rattus norvegicus; assay: Ability of intraperitoneally administered compound, to inhibit food intake was measured 0.5 hr after feeding the rats.; type: functional; settings: ip
Summary of the method: (§1)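 Male Sprague–Dawley rats (300–400 g), individually caged, 12 h light/dark cycle, trained ≥14 days to eat powdered chow during first 3 h of dark. Peptide or saline given ip in 0.5 mL 0.9% saline (pH 7.0–8.0) 10 min before food; cumulative intake read at 0.5 and 3 h in same experiment. Five doses, 10 rats/dose; ED50 by logistic fit.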

[4] = test system: Rattus norvegicus; assay: Ability of intraperitoneally administered compound, to inhibit food intake was measured 3 hr after feeding the rats.; type: functional; settings: ip; summary of the method: as §1

Compound	Ki [1]	Ki [2]	ED50 [3]	ED50 [4]
CCCC[C@H](NC(=O)Cc1ccc(O)cc1)C(=O)NCC(=O)N[C@@H](Cc1c[nH]c2ccccc12)C(=O)N[C@@H](CCCC)C(=O)N(C)[C@@H](CC(=O)O)C(=O)N[C@@H](Cc1ccccc1)C(N)=O (X1-[Nle]GW[Nle][NMeD]F-NH2)	4.2 nM	960 nM	3.8 µg/kg	13 µg/kg
CCCC[C@H](NC(=O)Cc1ccc(O)cc1)C(=O)NCC(=O)N[C@@H](Cc1c[nH]c2ccccc12)C(=O)N[C@@H](CCCCNC(=O)/C=C/c1ccc(O)cc1)C(=O)N[C@@H](CC(=O)O)C(=O)N(C)[C@@H](Cc1ccccc1)C(N)=O (X1-[Nle]GWK(X3)D[NMeF]-NH2)	3.4 nM	36 nM		
CSCC[C@H](NC(=O)Cc1ccc(OS(=O)(=O)O)cc1)C(=O)NCC(=O)N[C@@H](Cc1c[nH]c2ccccc12)C(=O)N[C@@H](CCSC)C(=O)N[C@@H](CC(=O)O)C(=O)N(C)[C@@H](Cc1ccccc1)C(N)=O	0.98 nM	84 nM		

Continued, in another order:

Ki [1]	Ki [2]	Compound	ED50 [3]	ED50 [4]
0.53 nM		Cc1ccccc1NC(=O)NCCCC[C@H](NC(=O)[C@H](Cc1c[nH]c2ccccc12)NC(=O)OC(C)(C)C)C(=O)N[C@H](CC(=O)O)C(=O)N(C)[C@@H](Cc1ccccc1)C(N)=O		
51 nM		CCCC[C@H](NC(=O)Cc1ccc(O)cc1)C(=O)NCC(=O)N[C@@H](Cc1c[nH]c2ccccc12)C(=O)N[C@@H](CCCC)C(=O)N[C@@H](CC(=O)O)C(=O)N(C)[C@@H](Cc1ccccc1)C(N)=O (X1-[Nle]GW[Nle]D[NMeF]-NH2)		
0.3 nM		Cc1ccccc1NC(=O)NCCCC[C@H](NC(=O)[C@H](Cc1c[nH]c2ccccc12)NC(=O)OC(C)(C)C)C(=O)N[C@@H](CC(=O)O)C(=O)N(C)[C@@H](Cc1ccccc1)C(N)=O	0.9 µg/kg	3.2 µg/kg
8.1 nM		Cc1ccccc1NC(=O)NCCCC[C@H](NC(=O)[C@H](Cc1c[nH]c2ccccc12)NC(=O)OC(C)(C)C)C(=O)N[C@@H](CC(=O)O)C(=O)N[C@@H](Cc1ccccc1)C(N)=O (Boc-WK([CO-NH(2-Me-phenyl)])DF-NH2)		
